Data taken from ChEMBL document CHEMBL1132225, “Novel antidiabetic and hypolipidemic agents. 3. Benzofuran-containing thiazolidinediones” (J Med Chem, 1999).
Several values for one entry are separate records, joined by “and”; a condition that tells them apart may be missing. Equal entries are not always repeated. Activity calls are given as the source filed them. The rule behind the calls is not given here.

Columns and labels:
[1] = target: T1, Peroxisome proliferator-activated receptor gamma (Homo sapiens) (UniProt P37231); assay: The fold activation against 1 amino acids 174-475)
T1 sequence (whole entry): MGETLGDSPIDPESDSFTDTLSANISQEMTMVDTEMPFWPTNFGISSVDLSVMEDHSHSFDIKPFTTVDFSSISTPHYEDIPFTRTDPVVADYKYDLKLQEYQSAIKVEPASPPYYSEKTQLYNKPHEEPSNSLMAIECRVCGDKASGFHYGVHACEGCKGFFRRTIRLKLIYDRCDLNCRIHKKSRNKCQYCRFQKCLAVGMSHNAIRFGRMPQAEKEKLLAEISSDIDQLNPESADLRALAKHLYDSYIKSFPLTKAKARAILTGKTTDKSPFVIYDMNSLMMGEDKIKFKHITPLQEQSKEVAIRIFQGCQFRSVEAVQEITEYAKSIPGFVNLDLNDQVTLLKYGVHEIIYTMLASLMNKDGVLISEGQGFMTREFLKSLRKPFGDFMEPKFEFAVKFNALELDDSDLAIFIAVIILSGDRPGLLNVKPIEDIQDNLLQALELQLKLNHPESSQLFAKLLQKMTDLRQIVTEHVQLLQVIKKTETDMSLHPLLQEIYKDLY

[2] = target: T2, Peroxisome proliferator-activated receptor alpha (Homo sapiens) (UniProt Q07869); assay: The fold activation against 50 u M Peroxisome proliferator activated receptor alpha(amino acids 167-468)
T2 sequence (whole entry): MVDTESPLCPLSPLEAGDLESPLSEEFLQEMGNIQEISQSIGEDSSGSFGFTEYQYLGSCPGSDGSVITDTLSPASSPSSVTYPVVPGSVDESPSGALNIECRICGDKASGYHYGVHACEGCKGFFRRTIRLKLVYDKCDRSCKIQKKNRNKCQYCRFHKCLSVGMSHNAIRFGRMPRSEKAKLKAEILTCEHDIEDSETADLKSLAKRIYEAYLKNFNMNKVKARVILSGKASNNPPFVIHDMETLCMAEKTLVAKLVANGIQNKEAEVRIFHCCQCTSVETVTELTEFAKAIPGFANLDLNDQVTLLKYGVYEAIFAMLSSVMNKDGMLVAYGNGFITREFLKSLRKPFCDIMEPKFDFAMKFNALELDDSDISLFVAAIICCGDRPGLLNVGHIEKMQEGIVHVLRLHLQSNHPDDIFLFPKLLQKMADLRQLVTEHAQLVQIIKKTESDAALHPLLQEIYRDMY

Mus musculus [3] = assay: Percent reduction in plasma triglyceride (TG) after 6 days of treatment. It is the mean of standard deviation observed in plasma triglyceride (TG) in db/db mice at dose of 100 mg/kg/day; format: functional; conditions: route oral
[4] = target: T2, Peroxisome proliferator-activated receptor alpha (Homo sapiens); assay: Compound was tested for fold transactivation of human Peroxisome proliferator activated receptor alpha at 50 uM
Mus musculus [5] = organism: Mus musculus; assay: Percent reduction of plasma glucose after 6 days of treatment (various doses).; format: functional
Mus musculus [6] = assay: Percent reduction in plasma triglyceride (TG) after 6 days of treatment. It is the mean of standard deviation observed in plasma triglyceride (TG) in db/db mice at dose of 30 mg/kg/day; format: functional; conditions: route oral
Mus musculus [7] = assay: Percent reduction of plasma glucose (PG) after 6 days of treatment. It is the mean of standard deviation observed in plasma glucose (PG) in db/db mice at dose of 30 mg/kg/day; format: functional; conditions: route oral
Mus musculus [8] = assay: Percent reduction of plasma glucose (PG) after 6 days of treatment. It is the mean of standard deviation observed in plasma glucose (PG) in db/db mice at dose of 100 mg/kg/day; format: functional; conditions: route oral
Mus musculus [9] = organism: Mus musculus; assay: The compound was tested for percent reduction of plasma triglyceride after 6 days of treatment.; format: functional; design: concentration or dose not given beside the values
Mus musculus [10] = assay: Percent reduction in plasma triglyceride (TG) after 6 days of treatment. It is the mean of standard deviation observed in plasma triglyceride (TG) in db/db mice at dose of 100 mg/kg/day; NA = Not Active; format: functional
Mus musculus [11] = assay: Percent reduction of plasma glucose (PG) after 6 days of treatment. It is the mean of standard deviation observed in plasma glucose (PG) in db/db mice at dose of 200 mg/kg/day; format: functional; conditions: route oral
Mus musculus [12] = assay: Percent reduction in plasma triglyceride (TG) after 6 days of treatment. It is the mean of standard deviation observed in plasma triglyceride (TG) in db/db mice at dose of 200 mg/kg/day; NA = Not Active; format: functional, organism-based
Mus musculus [13] = organism: Mus musculus; assay: The compound was tested for percent reduction of plasma triglyceride after 6 days of treatment; Not Active; format: functional, organism-based
Mus musculus [14] = assay: Percent reduction of plasma glucose (PG) after 6 days of treatment. It is the mean of standard deviation observed in plasma glucose (PG) in db/db mice at dose of 100 mg/kg/day; NA = Not Active; format: functional, organism-based
Mus musculus [15] = organism: Mus musculus; assay: The compound was tested for percent reduction of plasma glucose after 6 days of treatment; Not Active; format: functional, organism-based
[16] = Pharmacokinetic Parameter, AUC (0-t) is the area under the plasma concentration versus time curve in Female Wistar Rats at 100 mg/kg by po administration; format: ADME, organism-based; design: dose 100 mg/kg, route oral; conditions: rat
Rattus norvegicus [17] = organism: Rattus norvegicus; assay: The AUC(0-infinity) values in female wistar rats.; format: ADME, organism-based; design: time infinity; conditions: in vivo
[18] = Pharmacokinetic Parameter, Tmax is the time at which maximum concentration (Cmax) is reached in Female Wistar Rats at 100 mg/kg by po administration; format: ADME, organism-based; design: dose 100 mg/kg, route oral; conditions: rat, in vivo
[19] = Pharmacokinetic Parameter, half life period measured in Female Wistar Rats at 100 mg/kg by po administration; format: ADME, organism-based; design: dose 100 mg/kg, route oral; conditions: rat, in vivo
[20] = The half life period in female wistar rats.; format: ADME, organism-based; conditions: rat, in vivo
In short: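 Female Wistar rats (200–225 g), fasted 12 h overnight with water, fed 3 h post-dose; single 100 mg/kg oral dose as 0.5% CMC suspension. Retro-orbital blood sampled at multiple times; 0.2 mL plasma extracted, analysed by reverse-phase C18 HPLC with internal standard. Parameters by noncompartmental analysis; mean ± SD, n = 4.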

[21] = The Cmax values in female wistar rats.; format: ADME, organism-based; conditions: rat, in vivo
Rattus norvegicus [22] = organism: Rattus norvegicus; assay: The AUC(0-t)values in female wistar rats.; format: ADME, organism-based; conditions: in vivo
[23] = Pharmacokinetic Parameter, Kel is elimination rate constant in Female Wistar Rats at 100 mg/kg by po administration; format: ADME, organism-based; design: dose 100 mg/kg, route oral; conditions: rat, in vivo
[24] = The Kel values in female wistar rats.; format: ADME, organism-based; conditions: rat, in vivo
[25] = Pharmacokinetic Parameter, Cmax is observed maximum plasma concentration in Female Wistar Rats at 100 mg/kg by po administration; format: ADME, organism-based; design: dose 100 mg/kg, route oral; conditions: rat
[26] = The Tmax values in female wistar rats.; format: ADME, organism-based; conditions: rat, in vivo
[27] = Pharmacokinetic Parameter, AUC (0-infinity) is the area under the plasma concentration versus time curve extrapolated to infinity in Female Wistar Rats at 100 mg/kg by po administration; format: ADME, organism-based; design: time infinity, dose 100 mg/kg, route oral; conditions: rat, read-out: AUC 0-infinity

## Cc1c(C)c2c(c(C)c1O)C(CN1CCC[C@H]1COc1ccc(CC3SC(=O)NC3=O)cc1)C(C)(C)O2 (stereo partly specified)
[1]
  Fold activation: 1.21
[2]
  Fold activation: 0.46
Mus musculus [3]
  TG: 33%
[4]
  Transactivation: 0.46 fold
Mus musculus [5]
  Reduction: 37% and 28%
Mus musculus [6]
  TG: 29%
Mus musculus [7]
  PG: 28%
Mus musculus [8]
  PG: 37%
Mus musculus [9]
  Reduction: 33% and 29%

## Cc1c(C)c2c(c(C)c1O)C(COc1ccc(CC3SC(=O)NC3=O)cc1)C(C)(C)O2 (stereo unspecified)
Mus musculus [5]
  Reduction: 12%
Mus musculus [9]
  Reduction: 31%

## Cc1c(C)c2c(c(C)c1OCc1ccccc1)C(CN1CCC[C@H]1COc1ccc(/C=C3\SC(=O)NC3=O)cc1)C(C)(C)O2.Cl (stereo partly specified)
Mus musculus [5]
  Reduction: 25%
Mus musculus [6]
  TG: 57%
Mus musculus [7]
  PG: 25%
Mus musculus [9]
  Reduction: 57%

## Cc1c(C)c2c(c(C)c1O)C(CN(C)CCOc1ccc(/C=C3\SC(=O)NC3=O)cc1)C(C)(C)O2 (stereo unspecified)
Mus musculus [10]; route oral
  TG: 76%
Mus musculus [5]
  Reduction: 28%
Mus musculus [8]
  PG: 28%
Mus musculus [9]
  Reduction: 76%

## Cc1c(C)c2c(c(C)c1OCc1ccccc1)C(CN(C)CCOc1ccc(/C=C3\SC(=O)NC3=O)cc1)C(C)(C)O2 (stereo unspecified)
Mus musculus [11]
  PG: 23%
Mus musculus [5]
  Reduction: 23%
Mus musculus [12]
  TG: inactive
Mus musculus [13]
  Reduction: inactive

## Cc1c(C)c2c(c(C)c1OCc1ccccc1)C(CN1CCC[C@H]1COc1ccc(CC3SC(=O)NC3=O)cc1)C(C)(C)O2 (stereo partly specified)
[1]
  Fold activation: 0.17
[2]
  Fold activation: 0.33
[4]
  Transactivation: 0.33 fold

## Cc1oc2c(C)c(C)c(OCc3ccccc3)c(C)c2c1CN1CCC[C@H]1COc1ccc(CC2SC(=O)NC2=O)cc1 (stereo partly specified)
Mus musculus [10]
  TG: inactive
Mus musculus [14]
  PG: inactive

## Cc1c(C)c2c(c(C)c1OCc1ccccc1)C(CN1CCC[C@@H](Oc3ccc(/C=C4\SC(=O)NC4=O)cc3)C1)C(C)(C)O2 (stereo partly specified)
Mus musculus [3]
  TG: 52%
Mus musculus [14]
  PG: inactive
Mus musculus [15]
  Reduction: inactive
Mus musculus [9]
  Reduction: 52%

## Cc1c(C)c2c(c(C)c1O)C(CN1CCC[C@H]1COc1ccc(/C=C3\SC(=O)NC3=O)cc1)C(C)(C)O2 (stereo partly specified)
Mus musculus [10]
  TG: inactive
[1]
  Fold activation: 0.84
[2]
  Fold activation: 0.28
[4]
  Transactivation: 0.28 fold
Mus musculus [5]
  Reduction: 19%
Mus musculus [13]
  Reduction: inactive
Mus musculus [8]
  PG: 19%

## Cc1c(C)c2c(c(C)c1OCc1ccccc1)C(CN1CCC[C@H]1COc1ccc(/C=C3\SC(=O)NC3=O)cc1)C(C)(C)O2 (stereo partly specified)
[16]
  AUC(0-t): 15500 ng·h/mL
Rattus norvegicus [17]
  AUC: 23600 ng·h/mL
[18]
  Tmax: 3.5 h
[19]
  half-life: 13.1 h
Mus musculus [3]
  TG: 52%
[20]
  half-life: 13.1 h
[21]
  Cmax: 1250 ng/mL
Mus musculus [5]
  Reduction: 66% and 40%
Rattus norvegicus [22]
  AUC: 15500 ng·h/mL
[23]
  k el: 1.39e-05 s⁻¹
[24]
  k el: 1.39e-05 s⁻¹
Mus musculus [6]
  TG: 38%
Mus musculus [7]
  PG: 40%
[25]
  Cmax: 1250 ng/mL
[26]
  Tmax: 3.5 h
[27]
  AUC(0-inf): 23600 ng·h/mL
Mus musculus [8]
  PG: 66%
Mus musculus [9]
  Reduction: 52% and 38%

## Cc1oc2c(C)c(C)c(OCc3ccccc3)c(C)c2c1CN1CCC[C@H]1COc1ccc(/C=C2\SC(=O)NC2=O)cc1
Mus musculus [10]
  TG: inactive
Mus musculus [5]
  Reduction: 50%
Mus musculus [13]
  Reduction: inactive
Mus musculus [8]
  PG: 50%
